Test results published in ChEMBL document CHEMBL3352680, “Triterpene lactones from cultures of Ganoderma sp. KM01” (J Nat Prod, 2014).
Active and inactive are the calls of the source. The calls are words filed in the database; no cut-off is given here.

What was measured:
Plasmodium falciparum = experiment: Antimalarial activity against multidrug-resistant Plasmodium falciparum K1 assessed as reduction in parasite growth by [3H]-hypoxanthine uptake assay; assay type: functional, organism-based
Summary of the method: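 P. falciparum K1 (multidrug-resistant) maintained in continuous in vitro culture. Microculture radioisotope technique: growth measured as [3H]-hypoxanthine uptake. IC50 is the concentration giving 50% reduction in parasite growth. Dihydroartemisinin was the positive control.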

KB = experiment: Cytotoxicity against human KB cells up to 10 uM by colorimetric method; assay type: functional, cell-based
MCF7 = experiment: Cytotoxicity against human MCF7 cells up to 10 uM by colorimetric method; assay type: functional, cell-based
NCI-H187 (human) = experiment: Cytotoxicity against human NCI-H187 cells up to 10 uM by colorimetric method

SMILES | IC50 (Plasmodium falciparum) [µM] | Activity (KB) | Activity (MCF7) | Activity (NCI-H187 (human))
C[C@H]1[C@@H](O)O[C@@H]2O[C@@]3(C)CC[C@H]4[C@H](C)CC[C@@H]1[C@@]24OO3 [ARTENIMOL] | 0.004 | – | – | –
CC1=CC[C@]2(OC[C@]34CCC5=C(CC[C@@H]6C(=C5)C=CC(=O)OC6(C)C)[C@]3(C)CC[C@@H]4[C@@H]2C)OC1=O | 10 | inactive | inactive | inactive
CC1=CC[C@@H]([C@@H](C)[C@H]2CC[C@@]3(C)C4=C(C=C5C=CC(=O)OC(C)(C)[C@@H]5CC4)CC[C@]23C)OC1=O | 6 | inactive | inactive | inactive
CC(=O)O[C@@H]1C[C@H]([C@H](C)[C@H]2CC=C(C)C(=O)O2)[C@@]2(C)CCC3=C(CC[C@@H]4C(=C3)C=CC(=O)OC4(C)C)[C@]12C [COLOSSOLACTONE E] | 10 | inactive | inactive | inactive
